Published values of several laboratories.
Lines come from different studies, so protocols differ.
Target: Serine/threonine-protein kinase tousled-like 2 (TLK2, Homo sapiens, UniProt Q86UE8)

SMILES	test	conditions	remaining binding [%]
O=C(N1CCS(=O)(=O)CC1)N1C[C@H](c2ccc(OC(F)(F)F)cc2)C[C@H](c2nc(C3CC3)no2)C1	cell-free assay, competition with immobilised ligand	1 µM	100
COc1cnc(Nc2cccc(S(N)(=O)=O)c2)nc1N1CCN(c2ccccc2)CC1	binding, competition with immobilised ligand	1 µM	96
Cc1nc(C2CCN(C(=O)c3ccc(OC(F)(F)F)cc3N)CC2)c2ncc(N3CCN(C)CC3)cc2n1	cell-free assay, competition with immobilised ligand	1 µM	100
Nc1ncc2c(n1)-c1c([nH]c3ccc(C#CC4CC4)cc13)CCCC2	binding, competition with immobilised ligand	1 µM	100
CN(c1nccc(-c2cnn3ncccc23)n1)C1CC1	binding	1 µM	100
COc1ncc2cc3ccccc3nc2c1C#N	cell-free assay, competition with immobilised ligand	5 µM	100
c1cncc(-c2cccc(Nc3nccc(NC4CCCCC4)n3)c2)c1	binding, competition with immobilised ligand	10 µM	100
NS(=O)(=O)c1cc(NC(=O)C2(c3ccccc3Cl)CC2)ccc1Oc1cccc(Cl)c1	cell-free assay, competition with immobilised ligand	1 µM	100
COc1ccnn2ncc(-c3ccnc(N(C)C)n3)c12	binding	1 µM	100
O=C(c1ccc(Nc2ncc(Cl)c(-c3cc4ccccc4s3)n2)cc1)N1CCC(N2CCCC2)CC1	binding, competition with immobilised ligand	1 µM	26
C[C@H]1CCN(c2nccc(-c3cnn4ncccc34)n2)C1	binding	1 µM	100
Cc1cnc(Nc2ccc(C(=O)N3CCC(N4CCCC4)CC3)cc2)nc1-c1cc2ccccc2s1	binding, competition with immobilised ligand	1 µM	15
N[C@@H]1CCN(c2nccc(-c3cnn4ncccc34)n2)C1	binding	1 µM	100
CCS(=O)(=O)c1cc2cc(C[C@](O)(CC(C)(C)c3ccc(F)cc3C(N)=O)C(F)(F)F)[nH]c2cn1	cell-free assay, competition with immobilised ligand	1 µM	100
O=C(Nc1c[nH]nc1C(=O)NC1CCNCC1)c1cc(F)cc(F)c1	binding, competition with immobilised ligand	1 µM	98
CN(CCCC(F)(F)F)c1nccc(-c2cnn3ncccc23)n1	binding	1 µM	100
O=C(NCc1ncc(C(F)(F)F)cc1Cl)c1ccc2c(c1)C1(CCS(=O)(=O)CC1)[C@@H](C1CC1)N2S(=O)(=O)c1ccc(F)cc1	cell-free assay, competition with immobilised ligand	1 µM	100
COc1cnc(Nc2cccc(S(N)(=O)=O)c2)nc1N1CCN(c2ccccc2)C(=O)C1	binding, competition with immobilised ligand	1 µM	100
N#CC1(c2ccccn2)CCN(Cc2cc(C(=O)N3CCCC3)c(=O)n3ccccc23)CC1	cell-free assay, competition with immobilised ligand	1 µM	100
CN(C)c1ncc(F)c(-c2cnn3ncccc23)n1	binding	1 µM	100
O=C(NCCCN1CCOCC1)c1ccc(Nc2ncc(Cl)c(-c3ccc(Cl)s3)n2)cc1	binding, competition with immobilised ligand	1 µM	77
